Screens deposited in PubChem BioAssay by several laboratories.
MBD2 inh: inhibitors of MBD2 binding to methylated DNA, primary screen, biochemical, TR-FRET, DNA-binding domain, human. Methyl-CpG-binding domain protein 2 (Homo sapiens), Q9UBB5. MBD2 binding to methylated oligonucleotide. inhibition, % at 4.4 µM. hit rate 0.31% among 370,000. AID 686964, 2013; in the data active means inhibition above about 13%
CASP6 VEID inh: human caspase-6 inhibitors, primary screen, biochemical, VEID-R110 fluorescence, single point, set 2. P55212. purified caspase-6, Z-VEID-R110 cleavage fluorescence. hit rate 0.53% among 350,000. inhibition, % at 12.5 µM;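 active means mean inhibition across replicates at least about 35%, with every replicate also reaching that limit, limit read from the data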;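 further: 0% = median of neutral control wells and 100% = no fluorescence left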
TDP2 inh: human TDP2 enzyme inhibitors, primary screen, biochemical, epi absorbance, recombinant enzyme. Tyrosyl-DNA phosphodiesterase 2 (Homo sapiens), O95551. T5PNP hydrolysis, p-nitrophenol absorbance 415 nm. inhibition, % at 12.8 µM. hit rate 0.34% among 370,000;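 active means inhibition above the mean of all tested compounds plus 3 SD, set per campaign, cut at about 25% in these data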;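 further: 0% = DMSO with enzyme and 100% = buffer with substrate but no TDP2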
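System – recombinant human TDP2 · Amount – 120 nM TDP2 per well · Buffer or medium – Mg2+-containing Tris-HCl buffer, pH 7.5 · Reagent – T5PNP substrate, 5 mM · Dosing – 12.8 µM single point, 1% DMSO · Incubation – 2 h at 37 °C · Measured by – epi absorbance · Read-out basis – percent inhibition · Benchmarks – high control without enzyme, low control DMSO plus TDP2 · Repeats – singlicate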
NSD2 inh: NSD2 histone methyltransferase inhibitors, primary screen, biochemical, AlphaScreen, single concentration, set 2; Histone-lysine N-methyltransferase NSD2 (Homo sapiens), O96028; NSD2 peptide methylation, 120 min; inhibition, % at 12.5 µM; hit rate 0.54% among 310,000; in the data active means inhibition above about 50%
Target sequence (O96028 whole entry, looked up): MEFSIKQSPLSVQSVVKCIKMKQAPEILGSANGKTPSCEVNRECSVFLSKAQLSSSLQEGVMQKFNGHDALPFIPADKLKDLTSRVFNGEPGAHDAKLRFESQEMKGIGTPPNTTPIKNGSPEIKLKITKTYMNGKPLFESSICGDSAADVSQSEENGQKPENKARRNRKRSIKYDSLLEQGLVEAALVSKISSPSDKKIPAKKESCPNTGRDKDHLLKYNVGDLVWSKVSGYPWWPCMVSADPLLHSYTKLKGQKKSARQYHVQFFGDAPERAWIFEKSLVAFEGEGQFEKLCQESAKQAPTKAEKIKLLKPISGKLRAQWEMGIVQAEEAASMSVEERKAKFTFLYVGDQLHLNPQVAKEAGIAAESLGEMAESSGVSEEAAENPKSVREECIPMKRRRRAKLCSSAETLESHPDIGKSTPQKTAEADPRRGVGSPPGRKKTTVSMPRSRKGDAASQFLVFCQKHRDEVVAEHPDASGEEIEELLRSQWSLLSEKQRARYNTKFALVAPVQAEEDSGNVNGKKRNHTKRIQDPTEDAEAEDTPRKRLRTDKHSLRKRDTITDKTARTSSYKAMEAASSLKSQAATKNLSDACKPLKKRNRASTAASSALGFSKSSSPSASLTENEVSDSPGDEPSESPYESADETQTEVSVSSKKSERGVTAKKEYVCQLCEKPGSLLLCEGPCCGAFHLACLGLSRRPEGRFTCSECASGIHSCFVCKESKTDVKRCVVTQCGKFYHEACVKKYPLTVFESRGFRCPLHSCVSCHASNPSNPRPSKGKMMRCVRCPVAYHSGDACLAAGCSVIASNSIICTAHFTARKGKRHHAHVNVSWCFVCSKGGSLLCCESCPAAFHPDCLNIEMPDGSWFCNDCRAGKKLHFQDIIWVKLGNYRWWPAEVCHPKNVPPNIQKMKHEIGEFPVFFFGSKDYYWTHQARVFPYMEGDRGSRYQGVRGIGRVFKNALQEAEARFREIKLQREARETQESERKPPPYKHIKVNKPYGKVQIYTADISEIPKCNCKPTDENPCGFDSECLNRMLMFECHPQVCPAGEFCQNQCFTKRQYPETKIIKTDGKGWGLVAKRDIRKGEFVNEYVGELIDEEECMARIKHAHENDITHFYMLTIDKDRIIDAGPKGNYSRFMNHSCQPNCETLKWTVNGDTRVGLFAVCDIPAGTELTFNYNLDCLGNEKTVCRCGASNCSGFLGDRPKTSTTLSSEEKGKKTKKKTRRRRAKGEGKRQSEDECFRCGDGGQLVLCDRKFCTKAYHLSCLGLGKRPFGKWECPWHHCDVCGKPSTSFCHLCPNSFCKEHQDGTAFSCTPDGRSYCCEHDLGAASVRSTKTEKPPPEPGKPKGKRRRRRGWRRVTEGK
UHRF1 binding: UHRF1 methylated DNA binding inhibitors, primary screen, counter-screen for MBD2 inhibitor project, biochemical, TR-FRET, human UHRF1, single concentration. E3 ubiquitin-protein ligase UHRF1 (Homo sapiens), Q96T88. UHRF1 binding to methylated oligo. inhibition, % at 4.4 µM. hit rate 0.75% among 370,000. AID 687016, 2013; in the data active means inhibition above about 21%;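 further: UHRF1 SRA domain binding a hemimethylated CpG hairpin DNA probe; 0% = median of test compound wells and 100% = reference inhibitor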
LEDGF integ inh: blockers of LEDGF/p75-dependent integrase strand transfer – biochemical, TR-FRET, high throughput, primary screen; TR-FRET IN-LEDGF/p75 DNA integration, Eu/Cy5; inhibition, % at 3.7 µM; hit rate 0.64% among 370,000;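 active means inhibition above the screen-wide mean plus 3 SD, cut at about 13% in these data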;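 further: signal is the Cy5 over europium emission ratio at 671 and 618 nm; 0% = plate median of compound wells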
TDP2 confirm: human TDP2 enzyme inhibitors, retest, confirmation, biochemical, epi absorbance, recombinant enzyme | inhibition, % at 12.8 µM | hit rate 22% among 1,100 | absorbance read-out | shares compounds with TDP2 inh; in the data active means inhibition above about 25%;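 further: 0% = vehicle with enzyme and 100% = no enzyme buffer only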
Numbers without * were called inactive; x = no result shown. This is a sample that favours compounds with a hit; in the whole collection about 1.8% have one here.

SMILES | MBD2 inh | CASP6 VEID inh | TDP2 inh | NSD2 inh | UHRF1 binding | LEDGF integ inh | TDP2 confirm
COC(=O)CCC(=O)OC1(C)C(=O)C=C2C=C(C3CC3)N(C3CCCCC3)C=C2C1=O (stereo not drawn) | -2 | 17 | 29* | x | 4 | 4 | 3
Cc1ccc(S(=O)(=O)N(C)C[C@H]2Oc3ccc(NC(=O)CCC(F)(F)F)cc3CC(=O)N([C@@H](C)CO)C[C@@H]2C)cc1 | x | 0 | x | x | x | x | x
CNC(=O)c1cc(Cl)c(OC)c(OC)c1 | 3 | 3 | 5 | -1 | 5 | 0 | x
O=C(C[C@H]1C[C@@H]2c3cc(NC(=O)CC4CC4)ccc3O[C@@H]2[C@@H](CO)O1)NCc1ccccn1 | x | -2 | x | x | x | x | x
O=C(NCC(F)(F)F)[C@@H]1[C@@H](CO)[C@@H]2Cn3c(cccc3=O)[C@@H]2N1C(=O)C1CCC1 | x | 2 | x | x | x | x | x
CCOC(=O)c1ccc2nc(C)c(C)nc2c1 | 2 | -3 | 8 | 5 | 0 | -2 | x
O=C(N[C@@H](Cc1ccccc1)c1nc2ccccc2[nH]1)c1ccc([N+](=O)[O-])cc1 | 7 | 1 | 25* | x | 18 | 3 | 5
CC(C)CC#Cc1ccc2c(c1)O[C@H](CN(C)CC1CCOCC1)[C@H](C)CN([C@H](C)CO)S2(=O)=O | x | 2 | x | x | x | x | x
O=C(O)C1C2C=CC(C2)C1C(=O)NCc1ccccc1F (stereo not drawn) | -3 | -2 | -10 | 0 | 0 | -1 | x
Cc1noc(C)c1S(=O)(=O)Nc1ccc2c(c1)C(=O)N([C@@H](C)CO)C[C@H](C)[C@@H](CN(C)C(=O)Nc1ccccc1)OCCCC[C@H](C)O2 | x | 0 | x | x | x | x | x
CC1(C(=O)OCC(=O)Nc2cccc(S(=O)(=O)NC3=NCCCCC3)c2)CC1(Cl)Cl (stereo not drawn) | 3 | -2 | 27* | 0 | -4 | -5 | 3
CCOC(=O)CC(NS(=O)(=O)c1ccc(OC)c(OC)c1)c1cccc([N+](=O)[O-])c1 (stereo not drawn) | 1 | 4 | -6 | 0 | 0 | 6 | x
C#CCOc1ccc(/C=C2/C(=O)N(c3cccc(C(=O)O)c3)N=C2C)cc1OC | -3 | 34 | 71* | 3 | 7 | -1 | 18
O=C(N[C@@H]1CC[C@H](CC(=O)N2CCN(c3ccccc3)CC2)O[C@H]1CO)c1ccccc1 | x | -5 | x | x | x | x | x
Nc1ccc(OC(=O)Nc2ccc(O)cc2)cc1 | -2 | 61* | 30* | 25 | 7 | 4 | 12
COc1cc(/C=C2\C(=O)N(c3ccccc3)N=C2C)ccc1Oc1ccc([N+](=O)[O-])cc1[N+](=O)[O-] | 0 | x | 65* | 3 | 18 | 6 | 16
CC(C)NC(=O)N(C)C[C@H]1OCCCC[C@H](C)Oc2ccc(NS(=O)(=O)c3cn(C)cn3)cc2C(=O)N([C@@H](C)CO)C[C@@H]1C | x | 3 | x | x | x | x | x
NS(=O)(=O)c1ccc(-c2ccc(/C=C3\SC(=S)N(C4CCS(=O)(=O)C4)C3=O)o2)cc1 (stereo not drawn) | 2 | 12 | 29* | -1 | 1 | 6 | -1
CC1=NN(c2ccccc2)C(=O)C1C(=O)c1cc([N+](=O)[O-])cc([N+](=O)[O-])c1 (stereo not drawn) | -2 | 2 | 47* | 9 | -9 | 4 | 10
COc1ccc2nc(SCC(=O)NCc3ccccc3)[nH]c2c1 | 4 | 4 | 60* | -2 | 8 | 0 | -2
Cc1ccc(NC(=O)C2CCN(C(=O)[C@@H]3Cc4ccccc4CN3)CC2)c(C)c1 | 5 | 1 | 25* | -4 | 9 | 1 | 2
c1ccc(OCCN2CCOCC2)cc1 | 0 | -4 | 31* | 5 | 4 | -2 | 7
CC1CCN(CCOc2cc(Cl)ccc2Cl)CC1 | 2 | -9 | 25* | 8 | -3 | 0 | 1
Cc1cc(=O)n(CCCc2ccccc2)[nH]1 | -5 | x | 37* | x | -6 | 1 | 6
O=C(NCC[C@H]1CC[C@H](NC(=O)C2CCCC2)[C@H](CO)O1)c1ccc(F)cc1 | x | -14 | x | x | x | x | x
SMILES | MBD2 inh | CASP6 VEID inh | TDP2 inh | NSD2 inh | UHRF1 binding | LEDGF integ inh | TDP2 confirm
C[C@H]1CCCCO[C@@H](CN(C)CC2CCCCC2)[C@@H](C)CN([C@@H](C)CO)C(=O)c2cc(NC(=O)Nc3ccc4c(c3)OCO4)ccc2O1 | x | -3 | x | x | x | x | x
COCC(=O)N1[C@@H](CO)[C@@H](c2ccc(-c3ccccc3OC)cc2)C12CN(C(C)=O)C2 | x | 1 | x | x | x | x | x
COc1ccc([N+](=O)[O-])cc1NC(=O)CSc1nc(C)c(C)c(C)n1 | 0 | x | -6 | x | 0 | 0 | x
CSCCC(NC(=O)COc1ccccc1)C(=O)OCCOc1ccc(C)cc1 (stereo not drawn) | 5 | 4 | -3 | -1 | 0 | -5 | x
COc1cccc(C(C[N+](=O)[O-])c2c(C)[nH]n(-c3ccccc3)c2=O)c1 (stereo not drawn) | -8 | 10 | 28* | 12 | -9 | 1 | 21
COc1cccc(NC(=O)Nc2ccc3c(c2)C(=O)N(C)[C@H]2CC[C@H](CC(=O)NCCc4ccccc4)O[C@H]2CO3)c1 | x | 2 | x | x | x | x | x
CCCCCOc1ccc(CSCCNC(=S)Nc2ccccc2)cc1 | -6 | x | 37* | 5 | 0 | -4 | -2
CC(=O)c1ccc(NC2=C(N3CCOCC3)C(=O)c3ccccc3C2=O)cc1 | -10 | x | 54* | x | 0 | 5 | 38*
C[C@H]1CN([C@@H](C)CO)C(=O)c2cc(NC(=O)Cc3cn(C)c4ccccc34)ccc2O[C@H]1CN(C)S(=O)(=O)c1ccc(F)cc1 | x | 1 | x | x | x | x | x
Cc1ccc(S(=O)(=O)Nc2ccc3c(c2)C(=O)N([C@H](C)CO)C[C@H](C)[C@H](CN(C)S(=O)(=O)c2ccc(F)cc2)OCCCC[C@H](C)O3)cc1 | x | 2 | x | x | x | x | x
Cc1ccc(C(=O)N/N=C/c2ccc(-c3ccc(Br)cc3[N+](=O)[O-])o2)o1 | -5 | 4 | 27* | 1 | -8 | 1 | 13
C[C@H]1CN([C@@H](C)CO)C(=O)c2cc(/C=C/c3ccccc3)cnc2O[C@@H]1CN(C)C(=O)CN1CCOCC1 | x | -1 | x | x | x | x | x
CCC(CC)C1C(C#N)=C(N)Oc2cc(C)oc(=O)c21 (stereo not drawn) | -1 | x | 2 | 0 | -3 | -3 | x
O=C(Cc1cccs1)N(Cc1ccco1)C1(C(=O)NC2CCCCC2)CCCCC1 | -6 | x | 14 | 0 | -2 | 0 | x
CCc1cccc(NC(=O)c2sc3nc4n(c(=O)c3c2C)CCC4)c1 | 2 | x | 55* | 2 | 0 | -2 | 9
CN1C2CCC1CC(N(CCc1ccccc1)C(=O)c1ccc(Cl)cc1)C2 (stereo not drawn) | 4 | -4 | 28* | 13 | 0 | -7 | 7
Cc1ccccc1NC(=O)CN1CCN(C)CC1 | -1 | -6 | 36* | 0 | 3 | 5 | 5
COc1ccc(C2=C(N)c3ccccc3C2=O)cc1 | x | x | x | 7 | x | x | x
